Data set [1] addresses Cholinesterase (Equus caballus) (UniProt P81908). Nature of the data set: Inhibition of equine serum BChE using butyrylthiocholine iodide as substrate at 10 uM after 20 mins by Ellman's method.
Data set [2] has as its target Acetylcholinesterase (Electrophorus electricus) (UniProt O42275). Nature of the data set: Inhibition of electric eel AChE using acetylthiocholine iodide as substrate at 10 uM after 20 mins by Ellman's method. A general note: Ellman's reagent forms a yellow product with free thiols.
The nature of data set [3]: Inhibition of HFIP-induced amyloid beta (1-40) aggregation at 100 uM after 2 hrs by thioflavin T fluorescence method. A digest of the protocol: (§1)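 Pre-monomerized Aβ1-40 (HFIP-dissolved, lyophilized) at 30 µM in PBS (0.01 M, NaCl 0.1 M, pH 7.4) with 2% HFIP and 10% DMSO, coincubated with compound in triplicate at 25 °C for 2 h. Sample mixed with 25 µM ThT in 0.025 M phosphate pH 6.0; excitation 440 nm, emission 485 nm. Peptide-free blanks subtracted; % inhibition versus control. Primary screen at 100 µM. IC50 from 5–7 concentrations (200–0.01 µM) tested in duplicate, three independent experiments.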

Data set [4] in a line: Inhibition of HFIP-induced amyloid beta (1-40) aggregation after 2 hrs by thioflavin T fluorescence method. The method in brief:
as §1

In the next data set the target is Acetylcholinesterase (Electrophorus electricus, UniProt O42275). As to the kind of experiment: Inhibition of electric eel AChE using acetylthiocholine iodide as substrate after 20 mins by Ellman's method. The method in brief:
(§2)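 Enzyme (eel AChE 463 U/mg or equine serum BChE 13 U/mg) in 0.1 M phosphate buffer pH 8.0 with DTNB, preincubated with inhibitor 20 min at 25 °C. Then acetylthiocholine or butyrylthiocholine iodide added; absorbance rise at 412 nm read 5.0 min at 25 °C. DMSO below 1%. IC50 from nonlinear regression of response/log(concentration), six to seven concentrations, 1×10^-8 to 1×10^-4 M. Means of three independent experiments.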

The target of another data set is Cholinesterase (Equus caballus, UniProt P81908). Nature of the data set: Inhibition of equine serum BChE using butyrylthiocholine iodide as substrate after 20 mins by Ellman's method. A digest of the protocol:
as §2

Data set [5] is described as follows: Inhibition of amyloid beta (1-42) aggregation at 100 uM measured at 8 hrs and 24 hrs by thioflavin T fluorescence method. The method in brief: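 Aβ1-42 (30 µM) in PBS/10% DMSO at 37 °C, alone or with compound at 100 µM. ThT fluorescence (ex 440, em 485 nm) read at 8 h and 24 h, reported in arbitrary units; mean ± SEM of three independent experiments.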
Data set [6] in a line: Inhibition of amyloid beta (1-40) beta-sheet transition assessed as decrease in beta-sheet level after 7 days by CD spectroscopic analysis relative to control. As to conditions: concentration not given here. A digest of the protocol: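 Aβ1-40 (50 µM) in PBS with 10% ethanol, alone or with compound (10 or 50 µM), incubated at 37 °C without agitation. CD spectra 195–250 nm were recorded at room temperature in a 0.1 cm cell, with buffer/ethanol or inhibitor blank baseline subtracted. Absolute ellipticity at 215 nm was followed over time and expressed relative to the control plateau.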

Data set [7] in a line: Aqueous solubility of the compound in PBS buffer. Format: physicochemical. A digest of the protocol:
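Preliminary solubility in the incubation medium (PBS with up to 10% ethanol cosolvent) measured by UV spectroscopy; used to set the maximum soluble test concentration.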

Data set [8] is described as follows: Inhibition of amyloid beta (1-40) fibrillation assessed as isolated fibrillar aggregates formation at 10 uM after 7 days by TEM analysis. The method in brief: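 Aβ1-40 (50 µM) in PBS/10% ethanol, with compound at 10 or 50 µM, incubated at 37 °C for up to 10 days. Aliquots taken at 7 days were applied to carbon-coated grids and negatively stained with 2% w/v uranyl acetate. Imaged by TEM at 60 kV and 39 000-fold magnification, compared with self-aggregating control.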

In brackets after ≈: the same amount, converted by molar mass. Activity calls are given as the source filed them. The rule behind the calls is not given here.

Our source for the inhibition, IC50 and solubility values is ChEMBL document CHEMBL2150999, “Design, synthesis and biological evaluation of benzo[e][1,2,4]triazin-7(1H)-one and [1,2,4]-triazino[5,6,1-jk]carbazol-6-one derivatives as dual inhibitors of beta-amyloid aggregation and acetyl/butyryl cholinesterase” (Eur J Med Chem, 2012).

Sequence of Cholinesterase (Equus caballus) (P81908 whole entry): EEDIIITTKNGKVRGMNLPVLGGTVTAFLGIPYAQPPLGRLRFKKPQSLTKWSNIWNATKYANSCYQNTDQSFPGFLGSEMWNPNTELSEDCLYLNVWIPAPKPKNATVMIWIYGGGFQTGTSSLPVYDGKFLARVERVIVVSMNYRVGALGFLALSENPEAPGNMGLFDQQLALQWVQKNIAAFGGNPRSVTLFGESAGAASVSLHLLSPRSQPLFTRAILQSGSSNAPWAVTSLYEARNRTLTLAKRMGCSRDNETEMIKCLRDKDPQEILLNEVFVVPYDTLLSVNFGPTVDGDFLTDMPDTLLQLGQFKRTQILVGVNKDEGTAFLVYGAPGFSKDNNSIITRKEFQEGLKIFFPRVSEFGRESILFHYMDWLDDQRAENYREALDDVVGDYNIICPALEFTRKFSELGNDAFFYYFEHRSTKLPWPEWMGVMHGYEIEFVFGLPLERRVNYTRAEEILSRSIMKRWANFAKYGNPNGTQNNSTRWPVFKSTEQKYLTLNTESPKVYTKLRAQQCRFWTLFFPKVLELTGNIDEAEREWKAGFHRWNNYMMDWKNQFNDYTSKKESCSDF
Sequence of Cholinesterase (P81908 whole entry): as above
Sequence of Acetylcholinesterase (Electrophorus electricus) (O42275 24-633 limits assumed): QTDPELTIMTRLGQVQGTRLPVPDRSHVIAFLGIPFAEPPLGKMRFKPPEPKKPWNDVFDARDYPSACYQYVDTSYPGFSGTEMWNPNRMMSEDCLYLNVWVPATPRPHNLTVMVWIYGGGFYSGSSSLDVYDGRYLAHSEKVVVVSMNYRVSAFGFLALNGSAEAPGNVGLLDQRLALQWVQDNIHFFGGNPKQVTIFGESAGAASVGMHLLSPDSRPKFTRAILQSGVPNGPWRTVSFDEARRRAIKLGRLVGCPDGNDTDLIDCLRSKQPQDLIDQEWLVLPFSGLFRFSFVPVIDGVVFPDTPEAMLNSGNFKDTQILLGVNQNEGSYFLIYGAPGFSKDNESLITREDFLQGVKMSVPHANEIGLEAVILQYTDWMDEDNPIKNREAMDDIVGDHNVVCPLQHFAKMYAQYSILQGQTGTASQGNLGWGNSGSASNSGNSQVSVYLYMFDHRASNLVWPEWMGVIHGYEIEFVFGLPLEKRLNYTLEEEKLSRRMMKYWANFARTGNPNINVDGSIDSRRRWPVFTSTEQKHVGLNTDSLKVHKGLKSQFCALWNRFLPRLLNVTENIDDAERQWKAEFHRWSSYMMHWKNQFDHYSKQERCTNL
Sequence of Acetylcholinesterase (O42275 whole entry): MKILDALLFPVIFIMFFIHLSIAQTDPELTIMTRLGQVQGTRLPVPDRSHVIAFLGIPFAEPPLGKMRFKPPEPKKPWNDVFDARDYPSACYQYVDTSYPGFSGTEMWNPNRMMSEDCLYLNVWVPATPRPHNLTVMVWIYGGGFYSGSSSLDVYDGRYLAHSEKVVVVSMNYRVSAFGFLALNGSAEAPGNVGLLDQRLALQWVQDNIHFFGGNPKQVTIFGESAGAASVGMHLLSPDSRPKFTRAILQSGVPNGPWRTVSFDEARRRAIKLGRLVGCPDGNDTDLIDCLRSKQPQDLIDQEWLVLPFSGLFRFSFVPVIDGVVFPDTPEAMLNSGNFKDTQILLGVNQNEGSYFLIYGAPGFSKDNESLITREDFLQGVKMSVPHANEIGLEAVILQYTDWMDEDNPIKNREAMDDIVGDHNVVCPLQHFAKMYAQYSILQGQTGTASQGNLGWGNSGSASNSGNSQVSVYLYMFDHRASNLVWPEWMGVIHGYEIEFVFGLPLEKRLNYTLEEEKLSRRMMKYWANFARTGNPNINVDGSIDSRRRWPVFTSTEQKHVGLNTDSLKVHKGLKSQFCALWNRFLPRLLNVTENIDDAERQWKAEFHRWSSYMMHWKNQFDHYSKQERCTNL

Turning to `O=c1cc2n(-c3ccccc3)nc(-c3ccccc3)nc-2cc1Nc1ccccc1`, the values for the inhibition in data set [1], in data set [2] and in data set [3] were 9%, 57% and 13%, respectively.
The like results for `CN(C)CCCN(C)c1cc2nc(-c3ccccc3)nn(-c3ccccc3)c-2cc1=O` were, in that order, 18%, 46% and 45%.
Turning to `O=c1c(N2CCC(c3ccccc3)CC2)cc2nc(-c3ccccc3)nn3c4ccccc4c1c23`, the inhibition in data set [1] amounted to 11%; in data set [2] it was 48%. Besides, in data set [4], the IC50 amounted to 3900 nM.
For `CN(Cc1ccccc1)c1cc2nc(-c3ccccc3)nn(-c3ccccc3)c-2cc1=O` the same measures were 22%, 56% and 1000 nM.
With `O=c1ccc2nc(-c3ccccc3)nn(-c3ccccc3)c-2c1`, the inhibition came to 27% in data set [1], 47% in data set [2] and 39% in data set [3].
In the case of `O=c1cc2n(-c3ccccc3)nc(-c3ccccc3)nc-2cc1N1CCCc2ccccc21`, the inhibition in [1] came out at 10%; in data set [2], 41%. For the same molecule, the concentration for half-maximal inhibition (IC50) in data set [4] turned out to be 6700 nM.
The like results for `CCN(CC)c1cc2nc(-c3ccccc3)nn3c4ccccc4c(c1=O)c23` were, in that order, 54%, 46% and 1400 nM.
As for `O=c1cc2n(-c3ccccc3)nc(-c3ccccc3)nc-2cc1N1CCN(c2ccccc2)CC1`, the inhibition in [1] is 15%; in [3], 53%. For the same molecule, the IC50 at Acetylcholinesterase came out at 2200 nM.
Turning to `CC1CCCN(c2cc3nc(-c4ccccc4)nn(-c4ccccc4)c-3cc2=O)C1` (stereo not drawn), the inhibition in data set [1] was found to be 25%; in [2] it was 55%. The molecule further yielded an IC50 in data set [4] of 730 nM.
On to `CN(CCCCCCCCN(C)c1cc2nc(-c3ccccc3)nn3c4ccccc4c(c1=O)c23)Cc1ccccc1`, for which the IC50 in data set [4] was determined as 1400 nM; at Cholinesterase, 25 nM. The inhibition in data set [2] came out at 55%. The inhibition result in [5] was “Active”.
As for `CN(c1cc2nc(-c3ccccc3)nn(-c3ccccc3)c-2cc1=O)C1CCCCC1`, the inhibition turned out to be 37% in data set [1] and 55% in data set [2]. In data set [4], the IC50 was 4000 nM.
Turning to `O=c1cc2n(-c3ccccc3)nc(-c3ccccc3)nc-2cc1N1CCCC1`, the inhibition was found to be 15% in [1], 54% in data set [2] and 68% in [3].
For `O=c1cc2n(-c3ccccc3)nc(-c3ccccc3)nc-2cc1N1CCN(Cc2ccccc2)CC1` the same measures were 18%, 56% and 61%.
With `CC1CC(C)CN(c2cc3nc(-c4ccccc4)nn(-c4ccccc4)c-3cc2=O)C1` (stereo not drawn), the inhibition in [1] stood at 18%; in data set [2], 46%. The same molecule returned an IC50 in [4] of 1200 nM.
For `CN(Cc1ccccc1)c1cc2nc(-c3ccccc3)nn3c4ccccc4c(c1=O)c23` the same measures were 26%, 53% and 4100 nM.
For `O=c1cc2n(-c3ccccc3)nc(-c3ccccc3)nc-2cc1N1CCCCC1` the same measures were 7%, 39% and 7100 nM.
The like results for `O=c1cc2n(-c3ccccc3)nc(-c3ccccc3)nc-2cc1N1CCCCCC1` were, in that order, 47%, 46% and 2800 nM.
On to `CC1CCCCN1c1cc2nc(-c3ccccc3)nn(-c3ccccc3)c-2cc1=O` (stereo not drawn), for which the inhibition worked out at 22% in [1] and 0% in data set [2]. The molecule further displayed an IC50 in data set [4] of 370 nM. Further, in [5], the inhibition entry was “Active”.
For `CCN(Cc1ccccc1)c1cc2nc(-c3ccccc3)nn(-c3ccccc3)c-2cc1=O`, the values for the inhibition in data set [1] and in data set [2] were 13% and 53%, respectively. The IC50 in [4] was determined as 2100 nM.
Turning to `CN(CCCCCN(C)c1cc2nc(-c3ccccc3)nn(-c3ccccc3)c-2cc1=O)Cc1ccccc1`, the IC50 worked out at 1400 nM in data set [4], 1500 nM against Acetylcholinesterase and 1900 nM against Cholinesterase. For the same molecule, in data set [6], the inhibition amounted to 40%. In data set [7], this molecule registered a solubility of 10 µM (≈ 5.18 µg/mL). Further, the inhibition result in [5] and in [8] was “Active” in each case.
Consider `CN1CCN(c2cc3nc(-c4ccccc4)nn(-c4ccccc4)c-3cc2=O)CC1`, for which the inhibition in data set [1] is 12%; in data set [2] it was 55%; in data set [3], 55%.
For the molecule `CCN(CC)c1cc2nc(-c3ccccc3)nn(-c3ccccc3)c-2cc1=O`, the values for the inhibition in [1] and in [2] were 19% and 55%, respectively. Further, in data set [4], inhibition was half-maximal at 17000 nM (IC50).
In the case of `CN(c1ccccc1)c1cc2nc(-c3ccccc3)nn(-c3ccccc3)c-2cc1=O`, the inhibition in data set [1] turned out to be 11%; in [2] it was 57%; in data set [3] it was 51%.
For the molecule `CC1CCCN(c2cc3nc(-c4ccccc4)nn4c5ccccc5c(c2=O)c34)C1` (stereo not drawn), the inhibition is 53% in data set [1] and 27% in data set [2]. In data set [4], the IC50 turned out to be 5500 nM.
For the molecule `O=c1cc2n(-c3ccccc3)nc(-c3ccccc3)nc-2cc1N1CCOCC1`, the inhibition in data set [1] amounted to 0%; in data set [2], 42%; in data set [3], 48%.
The like results for `O=c1cc2n(-c3ccccc3)nc(-c3ccccc3)nc-2cc1Sc1ccccc1` were, in that order, 6%, 49% and 42%.
On to `CN(C)CCCN(C)c1cc2nc(-c3ccccc3)nn3c4ccccc4c(c1=O)c23`, for which the IC50 in [4] was found to be 7600 nM; against Cholinesterase it was 4000 nM. Also, the inhibition in data set [2] was 49%.
Take `COc1cc2nc(-c3ccccc3)nn(-c3ccccc3)c-2cc1=O`: the inhibition in data set [1] worked out at 15%; in data set [2], 47%; in [3] it was 60%.
As to `O=c1cc2n(-c3ccccc3)nc(-c3ccccc3)nc-2cc1N1CCC(c2ccccc2)CC1`, the results for the inhibition in [1] and in data set [2] were 10% and 35%, respectively. The same molecule gave an IC50 in [4] of 1500 nM.
On to `O=c1cc2n(-c3ccccc3)nc(-c3ccccc3)nc-2cc1N1CCSCC1`, for which the inhibition in data set [1] was determined as 0%; in [2] it was 42%; in data set [3], 62%.
Consider `CC1CCN(c2cc3nc(-c4ccccc4)nn(-c4ccccc4)c-3cc2=O)CC1`, for which the inhibition was 11% in data set [1], 48% in data set [2] and 68% in data set [3].
For `CN(CCCCCCCCNc1cc2nc(-c3ccccc3)nn3c4ccccc4c(c1=O)c23)Cc1ccccc1` the same measures were 25%, 46% and 60%.
As for `CN(CCCCCCCCN(C)c1cc2nc(-c3ccccc3)nn(-c3ccccc3)c-2cc1=O)Cc1ccccc1`, the IC50 was determined as 65000 nM in data set [4] and 310 nM against Cholinesterase. The molecule further came in with an inhibition in data set [2] of 50%.
For `CN(CCCCCCCCNc1cc2nc(-c3ccccc3)nn(-c3ccccc3)c-2cc1=O)Cc1ccccc1`, the inhibition stood at 28% in data set [1] and 45% in data set [2]. In [4], this molecule came in with an IC50 of 21000 nM.
As to `O=c1cc2n(-c3ccccc3)nc(-c3ccccc3)nc-2cc1N1CCc2ccccc2C1`, the inhibition in data set [1] was determined as 14%; in data set [2], 47%; in data set [3] it was 68%.
For the molecule `O=c1c(N2CCCC2)cc2nc(-c3ccccc3)nn3c4ccccc4c1c23`, the inhibition in data set [1] worked out at 52%; in data set [2] it was 44%. In data set [4], this molecule returned an IC50 of 2000 nM.
As for `O=c1c(O)c(-c2ccc(O)c(O)c2)oc2cc(O)cc(O)c12`, the inhibition entry in data set [5] is “Active”.
For the molecule `COc1cc2nc(-c3ccccc3)nn3c4ccccc4c(c1=O)c23`, the figures for the inhibition in data set [1], in data set [2] and in [3] were 11%, 52% and 33%, respectively.

By inhibition is commonly meant how much of the control response was suppressed. One may read the IC50 as the concentration at which inhibition is half-maximal. A low value points to higher potency. Usually solubility stands for how much of the substance goes into solution per volume. Low readings indicate little dissolved substance, high ones much dissolved substance.
